Consider one compound from ChEMBL document CHEMBL3865807, “Syntheses and photodynamic activity of some glucose-conjugated BODIPY dyes” (Eur J Med Chem, 2016).

Data set [1] is described as follows: Toxicity in human A549 cells assessed as alteration in cell morphology at 100 nM measured up to 4 hrs in dark by confocal microscopy. It counts as cell-based. Particulars: a549, 4 h, 0.1 µM.
The test system of data set [2] is A549. Kind of data set: Induction of apoptosis in human A549 cells assessed as decrease in pro-caspase 3 level at 2.5 uM preincubated for 1 hr followed by in 0.77 mW/cm2 white light irradiation for 80 mins by immunoblot analysis. It counts as functional, cell-based. The conditions noted are these: TDE = time-dependent effect. In outline: (§1)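 Whole-cell extracts from A549 cells (1×10^6) treated with 0 or 2.5 µM compound, photo-exposed 80 min, lysed in Tris pH 7.4/NaCl/EDTA/Triton with protease inhibitors; 30 µg protein on 12% SDS-PAGE, nitrocellulose, milk block, caspase-3 antibody overnight 4 °C, HRP secondary, chemiluminescence; band ratio to normal control (=1) after loading-control normalisation.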
On the technique in general: In western blotting, separated proteins are transferred to a membrane and probed.

The nature of data set [3]: Cytotoxicity against human A549 cells assessed as decrease in cell viability up to 200 uM after 48 hrs under dark condition by MTT assay. It counts as toxicity, cell-based. The conditions noted are these: a549, 48 h. In outline: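 Dark toxicity: A549 cells treated as in the MTT protocol (1 h compound exposure, serum-free medium, washed) with no light, then assessed at 48 h by MTT (0.5 mg/mL, 6 h, formazan in HCl/SDS, A550).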

Data set [4] can be described thus: Drug uptake in human A549 cells assessed as mean fluorescence intensity at 2.5 uM after 8 hrs by flow cytometry (reference value: 5.4 +/- 1.5). Particulars: a549, 8 h. It counts as ADME, cell-based. A general note: In flow cytometry, cells or beads pass a laser one at a time.
Data set [5] deals with A549. The data set is described as follows: Induction of apoptosis in human A549 cells assessed as increase in caspase 9 activity at 2.5 uM preincubated for 1 hr followed by 0.77 mW/cm2 white light irradiation for 80 mins measured after 16 hrs in presence of caspase-9 inhibitor Z-LEHD-FMK by immunoblot analysis. It counts as functional, cell-based.
A short description of data set [6]: Photocytotoxicity against human L-132 cells at 50 uM using 0.77 mW/cm2 white light irradiation by MTT assay. The class given is toxicity, cell-based. The conditions noted are these: l132, 50 µM. In general terms: Tetrazolium dyes change colour on reduction, which living cells bring about.
The species named for data set [7] is Bos taurus. Kind of data set: Binding affinity to calf thymus duplex DNA assessed as decrease in intensities of maximum absorption at 50 uM by spectrophotometric titration analysis.
Data set [8] is described as follows: Cell cycle arrest in human A549 cells assessed as accumulation at subG1 phase at 2.5 uM preincubated for 1 hr followed by 0.77 mW/cm2 white light irradiation for 80 mins measured after 24 hrs by propidium iodide staining based flow cytometry (reference value: 8.2 +/- 1.1%). The class given is functional.
Data set [9] in a line: Drug uptake in cytoplasm of human A549 cells at 1 uM after 0.25 to 3 hrs by Hoechst 33342 staining based fluorescence microscopy. The conditions noted are these: a549, 1 µM. The class given is ADME, cell-based. In outline:
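A549 cells on coverslips loaded with dyes (1 µM) for 0.25, 0.5, 1, 2 or 3 h at 37 °C, washed, counterstained with Hoechst 33342 (10 µM), mounted in 70% glycerol; red dye and blue nuclear fluorescence imaged by fluorescence microscopy (40×) and overlaid.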

Data set [10] can be described thus: Cytotoxicity against human L-132 cells assessed as reduction in cell viability at 50 uM under dark condition by MTT assay. It counts as toxicity, cell-based. The conditions noted are these: l132, 50 µM.
Data set [11] is described as follows: Cytotoxicity against human WI38 cells assessed as reduction in cell viability at 50 uM under dark condition by MTT assay. It counts as toxicity, cell-based. Particulars: wi-38, 50 µM.
Data set [12] concerns A549. The data set is described as follows: Induction of apoptosis in human A549 cells assessed as accumulation at subG1 phase at 5 to 50 uM preincubated for 1 hr followed by 0.77 mW/cm2 white light irradiation for 30 mins measured after 24 hrs by propidium iodide staining based flow cytometry relative to control. It counts as functional. In outline:
(§2)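 Cells exposed 1 h to compound (5-50 µM; vehicle 0.1% DMSO), washed, then irradiated (0.77 mW/cm²) for 0, 30 or 80 min; after serum addition kept 24 h. PI/RNase A staining in hypotonic 0.1% citrate-0.1% Triton X-100, 30 min, 37 °C; sub-G1 peak by flow cytometry, debris gated out, ≥2×10^4 cells; five replicates, mean ± SEM.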

Data set [13] deals with A549. The data set is described as follows: Induction of morphological changes in human A549 cells assessed as cells with blebbing membranes up to 2.5 uM preincubated for 1 hr followed by 0.77 mW/cm2 white light irradiation for 80 mins measured after 24 hrs by phase contrast microscopy. The class given is functional, cell-based. In outline: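 A549 cells (1×10^5/well) on coverslips given vehicle (0.1% DMSO) or compound (0.625, 1.25, 2.5 µM) for 1 h, then irradiated 80 min (0.77 mW/cm²); kept 24 h in regular medium and examined unstained by phase-contrast microscopy (40× objective); representative fields imaged; experiments done three times.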

A short description of data set [14]: Cell cycle arrest in human A549 cells assessed as accumulation at subG1 phase at 2.5 uM preincubated for 1 hr followed by 0.77 mW/cm2 white light irradiation for 80 mins measured after 24 hrs in presence of 5 mM of NAC by propidium iodide staining based flow cytometry (reference value: 8.2 +/- 1.1%). It counts as functional.
Data set [15] is described as follows: Drug uptake in human A549 cells assessed as mean fluorescence intensity at 2.5 uM after 4 hrs by flow cytometry (reference value: 5.4 +/- 1.5). The class given is ADME, cell-based. The conditions noted are these: a549, 4 h.
Data set [16] deals with A549. The data set is described as follows: Induction of apoptosis in human A549 cells assessed as pro-caspase 3 level at 2.5 uM preincubated for 1 hr followed by 0.77 mW/cm2 white light irradiation for 80 mins measured after 16 hrs by immunoblot analysis relative to control. It counts as functional. In outline: as §1
The nature of data set [17]: Induction of apoptosis in human A549 cells assessed as accumulation at subG1 phase up to 50 uM measured after 24 hrs under dark condition by propidium iodide staining based flow cytometry. Particulars: a549, 24 h. The class given is cell-based. In outline: as §2
Data set [18] can be described thus: Drug uptake in human L-132 cells assessed as mean fluorescence intensity at 2.5 uM after 16 hrs by flow cytometry (reference value: 4.6 +/- 1.2). It counts as ADME, cell-based. Particulars: l132, 16 h.
The species named for data set [19] is Bos taurus. Kind of data set: Binding affinity to calf thymus duplex DNA by UV-visible spectra analysis.
The subject of data set [20] is A549. Kind of data set: Photocytotoxicity against human A549 cells assessed as decrease in cell viability at 500 to 5000 nM preincubated for 1 hr followed by 0.77 mW/cm2 white light irradiation measured after 24 hrs by MTT assay. It counts as functional, cell-based. Particulars: TDE = time-dependent effect. In outline: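 A549 cells (1×10^4/well), plated overnight, given compound for 1 h in serum-free medium, washed twice with PBS, irradiated 0.5, 1, 2 or 4 h at 0.77 mW/cm² (37 °C, 5% CO₂), then 24 h in regular medium; MTT 0.5 mg/mL for 6 h, formazan dissolved in 0.01 N HCl/10% SDS, A550.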

A short description of data set [21]: Cell cycle arrest in human A549 cells assessed as accumulation at subG1 phase at 2.5 uM preincubated for 1 hr followed by 0.77 mW/cm2 white light irradiation for 80 mins measured after 24 hrs in presence of 100 uM of beta-carotene by propidium iodide staining based flow cytometry (reference value: 8.2 +/- 1.1%). The class given is functional.
Data set [22] has as its system A549. Kind of data set: Induction of apoptosis in human A549 cells assessed as accumulation at subG1 phase at 5 to 50 uM preincubated for 1 hr followed by 0.77 mW/cm2 white light irradiation for 80 mins measured after 24 hrs by propidium iodide staining based flow cytometry relative to control. It counts as functional. In a few lines: as §2

Activity calls are given as the source filed them. The calls are words filed in the database; no cut-off is given here.

For `CCC1=C(C)C2=C(C)c3c(C)c(CC)c(C)n3[B-](F)(F)[N+]2=C1/C=C/c1ccc(O[C@H]2O[C@H](CO)[C@@H](O)[C@H](O)[C@H]2O)cc1`, the Activity entry is “Non-Toxic” in data set [1]; “Tde” in the data set with A549 [2]; “Non-Toxic” in [3]; 5 to 7% in [6]; 68.8% in data set [8]; “Non-Toxic” in data set [10]. The Activity entry in data set [11] is “Non-Toxic”; in data set [14], 46.5%; in [17] it was “Non-Toxic”; in the data set with A549 [20], “Tde”; in [21], 43.2%. Besides, the Flu intensity in [4] was 49.4 to 58.4; in data set [15] it was 66.2 to 68.9; in data set [18], 41.5. The outcome with A549 [5], in the data set listed under Bos taurus [7] and with A549 [13] was Active. For the same compound, the Drug uptake result in data set [9] was “Active”. Also, the “fold change (FC)” value is on record as 2.8 - 3.3 with A549 [12], 0.6 in the data set with A549 [16] and 5 - 6 with A549 [22]. Besides, in the data set filed under Bos taurus [19], the Kb was found to be 1.8 ×10⁴ /M.
